Measured values as given in ChEMBL document CHEMBL3286129, “Optimization of peptidomimetic boronates bearing a P3 bicyclic scaffold as proteasome inhibitors” (Eur J Med Chem, 2014).
The source made the active and inactive calls. The calls are words filed in the database; no cut-off is given here.

Legend:
[1] = target: T1, Proteasome Macropain subunit MB1 (Homo sapiens, UniProt P28074); assay: Inhibition of chymotrypsin-like activity of 20S proteasome in human erythrocytes using Suc-Leu-Leu-Val-Tyr-AMC as substrate by fluorescence assay; details: read-out: Ki
T1 sequence (P28074 whole entry): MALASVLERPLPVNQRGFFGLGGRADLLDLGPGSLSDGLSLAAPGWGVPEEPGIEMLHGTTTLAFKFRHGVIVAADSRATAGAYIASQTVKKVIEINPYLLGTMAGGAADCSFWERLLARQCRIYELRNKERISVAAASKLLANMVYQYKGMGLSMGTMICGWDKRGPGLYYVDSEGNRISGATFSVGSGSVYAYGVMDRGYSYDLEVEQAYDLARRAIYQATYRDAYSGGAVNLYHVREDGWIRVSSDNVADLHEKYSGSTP

[2] = target: Proteasome Macropain subunit (Homo sapiens) (UniProt P49721); assay: Inhibition of trypsin-like activity of 20S proteasome in human erythrocytes using Boc-Leu-Arg-Arg-AMC as substrate by fluorescence assay; assay type: cell-based
Chain of Proteasome Macropain subunit (Homo sapiens) (P49721 whole entry): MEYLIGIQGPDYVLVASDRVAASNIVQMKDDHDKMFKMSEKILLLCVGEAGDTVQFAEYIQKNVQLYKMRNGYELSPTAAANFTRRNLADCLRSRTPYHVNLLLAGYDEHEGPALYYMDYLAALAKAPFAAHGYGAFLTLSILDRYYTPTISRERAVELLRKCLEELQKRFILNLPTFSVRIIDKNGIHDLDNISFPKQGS
Procedure, shortened: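 Human 20S proteasome 0.0025 mg/mL at 30 °C in 50 mM Tris pH 7.4, 50 mM NaCl, 0.5 mM EDTA, 0.03% SDS, 7.5% DMSO. Varied inhibitor concentrations; AMC release monitored continuously for 10 min, ex 380/em 460 nm. Ki derived from progress-curve IC50 fit.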

Chymotrypsinogen A = Chymotrypsinogen A (Bos taurus, UniProt P00766); assay: Inhibition of bovine pancreatic alpha-chymotrypsin using Suc-Leu-Leu-Val-Tyr-AMC as substrate by fluorescence assay
Procedure, shortened: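 Enzyme incubated at 20 °C in 50 mM Tris pH 8.0, 100 mM NaCl, 5 mM EDTA, 7.5% DMSO with varied inhibitor concentrations. Substrate hydrolysis followed for 10 min. Ki from progress curves; mean of three determinations.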

Proteasome component C5 = target: T2, Proteasome component C5 (Homo sapiens, UniProt P20618); assay: Inhibition of PGPH-like activity of 20S proteasome in human erythrocytes using Z-Leu-Leu-Glu-AMC as substrate by fluorescence assay
T2 sequence (P20618 whole entry): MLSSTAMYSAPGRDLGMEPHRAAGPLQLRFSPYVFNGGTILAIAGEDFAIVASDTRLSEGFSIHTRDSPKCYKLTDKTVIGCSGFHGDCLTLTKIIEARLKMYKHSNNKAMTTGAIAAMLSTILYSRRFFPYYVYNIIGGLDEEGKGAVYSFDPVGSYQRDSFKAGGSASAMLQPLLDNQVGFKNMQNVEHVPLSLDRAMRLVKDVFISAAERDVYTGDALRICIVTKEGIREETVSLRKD
Procedure, shortened: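 Human 20S proteasome 0.004 mg/mL, 30 °C, 50 mM Tris pH 7.5 with 25 mM KCl, 10 mM NaCl, 1 mM MgCl2, 0.03% SDS, 5% DMSO. Ki from 4-parameter IC50 fit of progress curves, corrected to zero substrate via Km. Mean of three.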

MDA-MB-435 = assay: Growth inhibition of human MDA-MB-435 cells; assay type: functional
[3] = Growth inhibition of human UO31 cells; assay type: functional; details: UO-31
M14 = assay: Growth inhibition of human M14 cells; assay type: functional
COLO 205 = assay: Growth inhibition of human COLO205 cells; assay type: functional
SR = assay: Growth inhibition of human SR cells; assay type: functional
[4] = Growth inhibition of human Hs 578T cells; assay type: functional
A549 = assay: Growth inhibition of human A549/ATCC cells; assay type: functional
NCI-H322M = assay: Growth inhibition of human NCI-H322M cells; assay type: functional
HT-29 = assay: Growth inhibition of human HT-29 cells; assay type: functional
SK-MEL-28 = assay: Growth inhibition of human SK-MEL-28 cells; assay type: functional
[5] = Growth inhibition of human EKVX cells; assay type: functional
HCT-116 = assay: Growth inhibition of human HCT116 cells; assay type: functional
U-251 = assay: Growth inhibition of human U251 cells; assay type: functional
T47D = assay: Growth inhibition of human T47D cells; assay type: functional
[6] = Growth inhibition of human OVCAR3 cells; assay type: functional; details: OVCAR-3
NCI-H23 = assay: Growth inhibition of human NCI-H23 cells; assay type: functional
ACHN = assay: Growth inhibition of human ACHN cells; assay type: functional
[7] = Growth inhibition of human NCI-ADR-RES cells; assay type: functional
[8] = Growth inhibition of human OVCAR8 cells; assay type: functional; details: OVCAR-8
NCI-H460 = assay: Growth inhibition of human NCI-H460 cells; assay type: functional
[9] = Growth inhibition of human HCC2998 cells; assay type: functional; details: HCC 2998
MDA-MB-231 = assay: Growth inhibition of human MDA-MB-231 cells; assay type: functional
TK-10 = assay: Growth inhibition of human TK10 cells; assay type: functional
[10] = Growth inhibition of human BT549 cells; assay type: functional; details: BT-549
NCI-H226 = assay: Growth inhibition of human NCI-H226 cells; assay type: functional
[11] = Growth inhibition of human UACC257 cells; assay type: functional; details: UACC-257
Malme-3M = assay: Growth inhibition of human MALME-3M cells; assay type: functional
SK-OV-3 = assay: Growth inhibition of human SKOV3 cells; assay type: functional
SN12C = assay: Growth inhibition of human SN12C cells; assay type: functional
[12] = Growth inhibition of human UACC62 cells; assay type: functional; details: UACC-62
MDA-MB-468 = assay: Growth inhibition of human MDA-MB-468 cells; assay type: functional
SK-MEL-5 = assay: Growth inhibition of human SK-MEL-5 cells; assay type: functional
[13] = Growth inhibition of human RXF393 cells; assay type: functional; details: RXF 393
MCF7 = assay: Growth inhibition of human MCF7 cells; assay type: functional
RPMI-8226 = assay: Growth inhibition of human RPMI8226 cells; assay type: functional
PC-3 = assay: Growth inhibition of human PC3 cells; assay type: functional
KM12 = assay: Growth inhibition of human KM12 cells; assay type: functional
[14] = Growth inhibition of human OVCAR4 cells; assay type: functional; details: OVCAR-4
[15] = Growth inhibition of human SF295 cells; assay type: functional; details: SF-295
CAKI-1 = assay: Growth inhibition of human CAKI-1 cells; assay type: functional
HL-60(TB) = assay: Growth inhibition of human HL-60(TB) cells; assay type: functional
[16] = Growth inhibition of human HOP92 cells; assay type: functional; details: HOP-92
DU-145 = assay: Growth inhibition of human DU145 cells; assay type: functional
[17] = Growth inhibition of human OVCAR5 cells; assay type: functional; details: OVCAR-5
[18] = Growth inhibition of human HCT15 cells; assay type: functional; details: HCT-15
[19] = Growth inhibition of human MOLT4 cells; assay type: functional; details: MOLT-4
[20] = Growth inhibition of human LOXIMVI cells; assay type: functional; details: LOX IMVI
SNB-19 = assay: Growth inhibition of human SNB19 cells; assay type: functional
SF-268 = assay: Growth inhibition of human SF268 cells; assay type: functional
HOP-62 = assay: Growth inhibition of human HOP62 cells; assay type: functional
[21] = Growth inhibition of human SF539 cells; assay type: functional; details: SF-539
A498 = assay: Growth inhibition of human A498 cells; assay type: functional
786-0 = assay: Growth inhibition of human 786-0 cells; assay type: functional
K562 = assay: Growth inhibition of human K562 cells; assay type: functional
IGROV-1 = assay: Growth inhibition of human IGROV1 cells; assay type: functional
CCRF-CEM = assay: Growth inhibition of human CCRF-CEM cells; assay type: functional
SW-620 = assay: Growth inhibition of human SW620 cells; assay type: functional
SK-MEL-2 = assay: Growth inhibition of human SK-MEL-2 cells; assay type: functional
NCI-H522 = assay: Growth inhibition of human NCI-H522 cells; assay type: functional
SNB-75 = assay: Growth inhibition of human SNB75 cells; assay type: functional
[22] = Cytotoxicity against human melanoma cells assessed as cell growth at 10 uM relative to control; assay type: functional; details: read-out: Activity
Procedure, shortened: (§1)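 Single-concentration screen against a panel of human cancer cell lines. Each value is the mean percent growth across the cell lines of that tumour subpanel.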

[23] = Cytotoxicity against human colon cancer cells assessed as cell growth at 10 uM relative to control; assay type: functional; details: Cancer cell lines, read-out: Activity; procedure, shortened: as §1
[24] = Cytotoxicity against human CNSC cells assessed as cell growth at 10 uM relative to control; assay type: functional; details: read-out: Activity; procedure, shortened: as §1
[25] = Cytotoxicity against human NSCLC cells assessed as cell growth at 10 uM relative to control; assay type: functional; details: read-out: Activity; procedure, shortened: as §1
[26] = Cytotoxicity against human prostate cancer cells assessed as cell growth at 10 uM relative to control; assay type: functional; details: Cancer cell lines, read-out: Activity; procedure, shortened: as §1
[27] = Cytotoxicity against human ovarian cancer cells assessed as cell growth at 10 uM relative to control; assay type: functional; details: Cancer cell lines, read-out: Activity; procedure, shortened: as §1
[28] = Cytotoxicity against human breast cancer cells assessed as cell growth at 10 uM relative to control; assay type: functional; details: Cancer cell lines, read-out: Activity; procedure, shortened: as §1
[29] = Cytotoxicity against human leukemia cells assessed as cell growth at 10 uM relative to control; assay type: functional; details: read-out: Activity; procedure, shortened: as §1
[30] = Cytotoxicity against human renal cancer cells assessed as cell growth at 10 uM relative to control; assay type: functional; details: Cancer cell lines, read-out: Activity; procedure, shortened: as §1

SMILES: CC(C)CCNC(=O)Cn1ccc2ccc(Br)cc2c1=O
- Ki [1]: 2340 nM
- inhibition [2]: inactive
- Ki (Chymotrypsinogen A): Not Active
- Ki (Proteasome component C5): Not Active

SMILES: CC(C)C[C@H](NC(=O)[C@H](Cc1ccccc1)NC(=O)c1cnccn1)B(O)O [BORTEZOMIB]
- GI50 (MDA-MB-435): 0.44 nM
- GI50 [3]: 1.05 nM
- GI50 (M14): 0.93 nM
- GI50 (COLO 205): 1.23 nM
- GI50 (SR): 0.85 nM
- GI50 [4]: 1.02 nM
- GI50 (A549): 3.09 nM
- GI50 (NCI-H322M): 17.8 nM
- GI50 (HT-29): 0.95 nM
- GI50 (SK-MEL-28): 0.46 nM
- Ki (Chymotrypsinogen A; read-out: Ki): 2400 nM
- GI50 [5]: 3.02 nM
- GI50 (HCT-116): 0.6 nM
- GI50 (U-251): 1.55 nM
- GI50 (T47D): 0.6 nM
- GI50 [6]: 0.54 nM
- GI50 (NCI-H23): 1 nM
- GI50 (ACHN): 0.79 nM
- GI50 [7]: 12.3 nM
- GI50 [8]: 2.63 nM
- GI50 (NCI-H460): 4.47 nM
- GI50 [9]: 0.6 nM
- GI50 (MDA-MB-231): 1.26 nM
- GI50 (TK-10): 1 nM
- GI50 [10]: 0.55 nM
- GI50 (NCI-H226): 0.46 nM
- GI50 [11]: 0.59 nM
- GI50 (Malme-3M): 0.45 nM
- GI50 (SK-OV-3): 13.8 nM
- GI50 (SN12C): 1.1 nM
- GI50 [12]: 0.91 nM
- GI50 (MDA-MB-468): 1.48 nM
- GI50 (SK-MEL-5): 0.68 nM
- GI50 [13]: 0.71 nM
- GI50 (MCF7): 0.55 nM
- GI50 (RPMI-8226): 0.23 nM
- GI50 (PC-3): 2.63 nM
- GI50 (KM12): 1.7 nM
- GI50 [14]: 1.95 nM
- GI50 [15]: 1.7 nM
- GI50 (CAKI-1): 0.66 nM
- GI50 (HL-60(TB)): 1.9 nM
- GI50 [16]: 1 nM
- GI50 (DU-145): 1.7 nM
- GI50 [17]: 1.55 nM
- GI50 [18]: 1.51 nM
- GI50 [19]: 0.51 nM
- GI50 [20]: 0.78 nM
- GI50 (SNB-19): 2.04 nM
- GI50 (SF-268): 1.17 nM
- GI50 (HOP-62): 4.47 nM
- GI50 [21]: 0.59 nM
- GI50 (A498): 0.48 nM
- GI50 (786-0): 1.44 nM
- GI50 (K562): 1.17 nM
- GI50 (IGROV-1): 2.24 nM
- GI50 (CCRF-CEM): 0.35 nM
- GI50 (SW-620): 0.55 nM
- GI50 (SK-MEL-2): 1.07 nM
- GI50 (NCI-H522): 1.44 nM
- GI50 (SNB-75): 2.04 nM

SMILES: COc1cc2ccn(CCC(=O)NCCC(C)C)c(=O)c2cc1OC
- growth at 10 µM [22]: 106%
- inhibition [2]: inactive
- growth at 10 µM [23]: 106%
- growth at 10 µM [24]: 98%
- growth at 10 µM [25]: 99.2%
- growth at 10 µM [26]: 103%
- growth at 10 µM [27]: 103%
- growth at 10 µM [28]: 103%
- growth at 10 µM [29]: 108%
- growth at 10 µM [30]: 95.3%
